Shown are actives, neighbours in structure and some others; about 4% of the full set was active somewhere.
Cardio protect: myocardial damage modulation in H9c2 cells | H9c2 cardiomyocytes, H2O2 injury protection, ATPLite, 2 h | protection from H2O2 cell death, % at 20 µM | 0.63% of 360,000 active;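 active means compounds giving at least 50% protection of heart cells from peroxide-induced death in the single-dose screen, raw or plate-pattern-corrected value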;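 further: 0% = DMSO wells with peroxide and 100% = DMSO wells without peroxide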
SENP1 inh: blocks the human SENP1 SUMO protease catalytic domain; Q9P0U3; 0.21% of 360,000 active; recombinant SENP1 catalytic domain, CyPet-SUMO1-YPet FRET cleavage; inhibition, % at 10 µM;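 active means inhibition at least 30% at 10 µM, raw YFP signal under a set limit, fluorescence ratio 0.5 to 1.5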;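 further: 0% = enzyme with DMSO and 100% = no enzyme wells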
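System: Recombinant human SENP1 catalytic domain, His6-tagged | Incubation: Enzyme reaction for 50 min at room temperature, dark | Medium: Tris pH 8 with BME, BSA, NP40 and catalase | Also added: 25 nM SUMO1 FRET substrate | Compound: 10 µM single point, 0.5% DMSO | Measured by: FRET fluorescence in CFP and YFP emission channels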
hiPSC survival: enhancers of human iPSC single-cell survival | hiPSC single-cell survival, ATPlite luminescence; 100% = ROCK inhibitor wells, 0% = DMSO | survival enhancement, % at 20 µM | 0.044% of 360,000 active | AID 602274; in the data active means survival enhancement above about 18%;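 further: cells exposed to compounds for 16 hours before the ATP read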
Arrestin-AP2 inh: inhibitors of human beta-arrestin and AP2 interaction | FITC-arrestin peptide / GST-AP2 beads, flow cytometry; AP2 beta2 appendage carries R879A mutation | inhibition, % at 10 µM | 0.31% of 340,000 active | AID 504490;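 active means inhibition above a set limit, near 3 SD of compounds lacking own fluorescence, cut at about 54% in these data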;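 further: plate controls were DMSO wells for no effect and 5 µM unlabelled arrestin peptide for full effect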
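Material – AP2 appendage R879A on GSH beads · Buffer or medium – PBS with 0.05% Tween 20 and 0.1% BSA · Probe or stimulus – fluorescein-tagged arrestin peptide at 50 nM final · Incubation – compound with beads 12 min RT, then probe 1 h RT · Detection – high-throughput flow cytometry of beads, ex 488, em 535 nm · Evaluation – percent response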
GRIN3A LBD mod: modulates the human NR3A ligand-binding domain. NR3A LBD differential scanning fluorimetry, Tm shift; 0% = protein alone, 100% = glycine-bound protein. Tm shift relative to glycine control, % at 25 µM. 2.5% of 340,000 active;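 active means melting temperature shift of at least 10% of the positive control shift, at one fixed dose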
FAS-TE inh: FAS thioesterase (human) inhibition | AID 602261 | inhibition, % at 15 µM | P49327 | recombinant FAS-TE, OMFH fluorogenic substrate, fluorescence endpoint | 0.67% of 360,000 active;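 active means compounds whose normalised, plate-corrected inhibition of enzyme fluorescence in the single-dose primary screen is 50% or more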;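 further: 0% = DMSO with enzyme and 100% = substrate without enzyme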
Starred values were filed as active, the others as inactive.

`CCCCC[C@@H](C)N1C[C@@H](COCc2ccccc2)Oc2cc(N3CCC[C@H]3COC)ccc2S1(=O)=O` gave SENP1 inh 0.4, hiPSC survival -0.8 and FAS-TE inh 19.5.
For O=C(c1ccc2ccccc2c1)N1CCN(c2ccc([N+](=O)[O-])c(N3CCOCC3)c2)CC1 the results were Cardio protect -0.9, SENP1 inh 4.9, hiPSC survival -0.7, Arrestin-AP2 inh 1.4, GRIN3A LBD mod 17.3* and FAS-TE inh 17.6.
`O=[N+]([O-])c1cccc2c(Cl)ccnc12` gave Cardio protect 7.6, SENP1 inh 0.4, hiPSC survival 0.1, Arrestin-AP2 inh 6.5, GRIN3A LBD mod -0.3 and FAS-TE inh 4.2.
`CC(=O)C(=Cc1cccc(C#N)c1)C(=O)c1ccccc1` gave Cardio protect -16.2, SENP1 inh -0.7, hiPSC survival 1.0 and FAS-TE inh -3.6.
For COc1cccc(NC(=O)COC(=O)c2ccccc2F)c1 the results were Cardio protect 0.1, SENP1 inh 3.4, hiPSC survival -0.5, Arrestin-AP2 inh 1.3, GRIN3A LBD mod -5.0 and FAS-TE inh -8.4.
Screening COc1ccc2nc(Nc3ccc4c(c3)OCO4)sc2c1 returned Cardio protect -7.9, SENP1 inh 0.9, hiPSC survival 0.5, Arrestin-AP2 inh 31.7, GRIN3A LBD mod 16.3* and FAS-TE inh 11.4.
`O=C(COc1cccnc1[N+](=O)[O-])Nc1ccc(F)cc1` gave Cardio protect 1.7, SENP1 inh -0.6, hiPSC survival -2.4, Arrestin-AP2 inh 25.2, GRIN3A LBD mod -1.0 and FAS-TE inh 3.0.
For Cn1c(N)c(C(=O)N/N=C/c2ccccc2)sc1=S the results were Cardio protect -0.2, SENP1 inh -22.4, hiPSC survival 0.0, Arrestin-AP2 inh 7.4, GRIN3A LBD mod 32.8* and FAS-TE inh 3.0.
For CCNC(=S)Nc1ccc(N2CCCCC2)cc1 the results were Cardio protect -7.8, SENP1 inh 0.7, hiPSC survival 0.5, Arrestin-AP2 inh -6.4, GRIN3A LBD mod -0.6 and FAS-TE inh -7.4.
Screening COc1ccc(Cn2c3ccc(OC)cc3c3nc4ccccc4nc32)cc1 returned Cardio protect -7.5, SENP1 inh 16.5, hiPSC survival -2.6, Arrestin-AP2 inh 31.6, GRIN3A LBD mod -7.9 and FAS-TE inh -5.4.
For CN(C)CCNC(=O)c1cccc(-c2cc(NC=O)c3ncc(-c4cccc(C(F)(F)F)c4)n3c2)c1 the results were Cardio protect -28.6, SENP1 inh -27.4, hiPSC survival -2.3 and FAS-TE inh -13.5.
`O=C(Nc1cc(Cl)ccc1O)c1cc2n(n1)C(C(F)(F)F)CC(c1ccc3c(c1)OCO3)N2` (configuration not stated) gave Cardio protect -10.1, SENP1 inh 4.2, hiPSC survival -1.1, Arrestin-AP2 inh -3.2, GRIN3A LBD mod 22.5* and FAS-TE inh 9.9.
For Cc1ccc(Cc2c(-c3ccccc3)nc3c(Cl)cc(C(F)(F)F)cn23)cc1 the results were Cardio protect -2.7, SENP1 inh 3.5, hiPSC survival -0.5 and FAS-TE inh -5.7.
Screening Cc1ccc(CNCCCn2cnc(C(=O)Nc3ccc(C)c(C)c3)n2)o1 returned Cardio protect 24.3, SENP1 inh 2.6, hiPSC survival 0.2, Arrestin-AP2 inh 10.9, GRIN3A LBD mod -0.2 and FAS-TE inh -9.6.
For Cc1cccc(Cl)c1NC(=O)NCCCN1CCCCC1C (configuration not stated) the results were Cardio protect -1.8, SENP1 inh 1.6, hiPSC survival -0.4 and FAS-TE inh -3.9.
For CC1(C(=O)NCc2cccc3ccccc23)CCN1C(=O)Cc1ccc(-c2ccccc2)cc1 (configuration not stated) the results were Cardio protect -7.9, SENP1 inh 2.3, hiPSC survival -0.4 and FAS-TE inh 23.0.
For C[C@H](CO)N1C[C@H](C)[C@@H](CN(C)C(=O)Nc2ccc(C(F)(F)F)cc2)Oc2c(NC(=O)Nc3ccc(C(F)(F)F)cc3)cccc2C1=O the results were Cardio protect -11.8, SENP1 inh 3.9, hiPSC survival 1.8, Arrestin-AP2 inh 27.9, GRIN3A LBD mod 27.9* and FAS-TE inh 79.2*.
Screening O=C(CN1CCOCC1)N/N=C/c1c(O)ccc2ccccc12 returned Cardio protect 69.1*, SENP1 inh -63.4, hiPSC survival -0.6, Arrestin-AP2 inh 16.5, GRIN3A LBD mod 1.4 and FAS-TE inh -6.1.
Screening O=C(Cn1cnc2c(OCc3ccccc3)ncnc21)NCc1ccccn1 returned Cardio protect -0.6, SENP1 inh 0.3, hiPSC survival 0.4, Arrestin-AP2 inh 15.5, GRIN3A LBD mod -0.2 and FAS-TE inh -6.3.
Screening O=C(N/N=C/c1cccc([N+](=O)[O-])c1)c1ccc(COc2ccccc2-c2ccccc2)cc1 returned Cardio protect -3.0, SENP1 inh 1.6, hiPSC survival -0.3, Arrestin-AP2 inh -8.0, GRIN3A LBD mod 16.1* and FAS-TE inh 29.2.
Screening CNCC(=O)Nc1c(C)n[nH]c1C returned Cardio protect -1.7, SENP1 inh -1.5, hiPSC survival -0.2, Arrestin-AP2 inh -9.9, GRIN3A LBD mod 13.7* and FAS-TE inh -9.3.
`N#Cc1cccc(NC(=O)NCCc2c[nH]c3ccccc23)c1` gave Cardio protect -11.0, SENP1 inh -1.4, hiPSC survival -0.6, Arrestin-AP2 inh -13.6, GRIN3A LBD mod 10.7* and FAS-TE inh 8.3.
Screening O=C(O)CCN1C(=O)/C(=C\c2cccc(OCc3ccccc3)c2)SC1=S returned Cardio protect -8.3, SENP1 inh 0.8, hiPSC survival 0.2, Arrestin-AP2 inh 31.9, GRIN3A LBD mod 10.9* and FAS-TE inh -101.1.
Screening O=C(CCc1nc2ccccc2c(=O)[nH]1)OCCOc1ccc(Cl)cc1 returned Cardio protect 65.6*, SENP1 inh -1.6, hiPSC survival -0.2, Arrestin-AP2 inh -0.9, GRIN3A LBD mod 1.6 and FAS-TE inh 5.5.
For COc1cccc(-c2cc(NC=O)c3ncc(-c4cc(OC)c(OC)c(OC)c4)n3c2)c1 the results were Cardio protect 7.6, SENP1 inh -5.7, hiPSC survival -1.6 and FAS-TE inh 1.9.
Screening O=C(NCCO)/C(=C\c1cccc([N+](=O)[O-])c1)NC(=O)c1cccs1 returned Cardio protect 3.6, SENP1 inh 1.1, hiPSC survival -2.7 and FAS-TE inh -1.1.
